From paper PMC3278212 (Bioorganic & medicinal chemistry letters, 2012)

How the values were obtained:
IIIB strain of HIV-1 = format: cell-based; details: HIV-1 IIIB, MT-2 cells
MT-2 human T-cells = assay: Cytotoxicity: inhibition of MT-2 cell growth, MTT; format: cell-based; details: MT-2 cells
How it was run: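 Run alongside the HIV-1 IIIB protection assay in MT-2 human T-cells, with the MTT colorimetric method as read-out. CC50 is the concentration that inhibits MT-2 cell growth by 50%, obtained at the same time as the EC50 for protection of infected cells.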

SMILES: COc1nc(NCCNc2nc(Nc3ccc(C#N)c(OCC=C(C)C)c3)nc(OC)n2)nc(Nc2ccc(C#N)c(OCC=C(C)C)c2)n1 [Compound 6e]
- anti-viral activity below CC50 level (IIIB strain of HIV-1): did not show anti-viral activity below their CC50 levels

SMILES: COc1nc(NCCCNc2nc(Nc3ccc(C#N)c(OCC=C(C)C)c3)nc(OC)n2)nc(Nc2ccc(C#N)c(OCC=C(C)C)c2)n1 [Compound 6f]
- anti-viral activity below CC50 level (IIIB strain of HIV-1): did not show anti-viral activity below their CC50 levels

SMILES: COc1nc(Nc2ccc(C#N)c(OCC=C(C)C)c2)nc(OCCCOc2nc(Nc3ccc(C#N)c(OCC=C(C)C)c3)nc(OC)n2)n1 [Compound 6b]
- cytotoxicity (MT-2 human T-cells): 20 to 40 µM

SMILES: COc1nc(Nc2ccc(C#N)c(OCC=C(C)C)c2)nc(OCCOc2nc(Nc3ccc(C#N)c(OCC=C(C)C)c3)nc(OC)n2)n1 [Compound 6a]
- cytotoxicity (MT-2 human T-cells): 20 to 40 µM
